In PubChem BioAssay:
Results filed as inconclusive are left out.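 The calls were made as follows, unless noted: active = inhibition over a set limit, the all-compound mean plus 3 SD, in both replicate runs; inconclusive = over that limit in just one replicate run; inactive = at or under that limit in both runs.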

Columns and labels:
[1] = OD615 S. cerevisiae growth inhibition, permissive medium, pilot counter-assay, permissive growth control for S. cerevisiae lifespan shortening project (AID 705;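 active = growth inhibition above 25% in both replicates, a cutoff set 3 SD above the mean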); settings: OD615, 24 h, at 10 µM, hits give high values
How it was run: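 System: engineered DeaD yeast; Medium: permissive raffinose/galactose medium; Compound dosing: 10 µM single dose, 0.25% DMSO; Incubation: 4 h cell pre-growth, 24 h exposure at 30 °C; Technique: OD at 615 nm; Evaluation: growth inhibition from lowered OD615 after 24 h.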

[2] = Restrictive medium S. cerevisiae growth inhibition, OD615, pilot screen of yeast lifespan reduction project, restrictive growth control (AID 706;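 active = growth inhibition above a set limit, 3 SD over mean compound inhibition, in both replicates, cut at about 43% in these data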;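 also: modified DeaD lifespan yeast strain shifted to restrictive glucose medium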); settings: OD615, 48 h, at 10 µM, hits give high values
How it was run: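 Material: modified S. cerevisiae; buffer or medium: CSMM-D glucose medium; doses: one concentration, 10 µM final, 0.25% DMSO; incubation: 48 h compound exposure at 30 °C; detection: optical density at 615 nm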

[3] = viability gain of MRP-1-high H69AR cells under doxorubicin, pilot screen, MRP-1 activator project, CellTiter-Glo, duplicate (AID 807;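 active = viability increase at or above a cutoff of the median across tested compounds plus 3 SD, cut at about 8.5% in these data, passing the limit was not always enough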;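 also: compound pretreatment 18-22 h then 72 h combined with doxorubicin; 0% = doxorubicin alone and 100% = vehicle without doxorubicin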); settings: H69AR viability with doxorubicin, CellTiter-Glo luminescence; at 10 µM; hits give high values
[4] = growth suppression of beta-catenin knockout HCT116, pilot screen, human colon tumor cells (AID 823;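 active = cell viability at or below a set limit in both duplicate runs, the limit being the all-compound median minus 4 SD, cut at about 23% in these data, passing the limit was not always enough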;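 also: 0% = wells killed by 20 µM Hyamine and 100% = untreated DMSO cell wells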); settings: CellTiter-Glo, 60 h, at 10 µM, hits give low values
[5] = growth suppression of PTEN-deleted HCT116, pilot screen, cell-based, HCT116 clonal line, CellTiter-Glo (AID 824;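 active = viability at or below 27.92% in each of two runs, the all-compound median minus 4 SD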;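 also: 0% = 20 µM Hyamine control and 100% = vehicle cell control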); settings: 60 h, at 10 µM, hits give low values
[6] = inhibitors of the yeast RAM network, pilot screen, dse1pr::URA3 reporter, 5-FOA selection (AID 869);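 also: 0% = DMSO wells with no growth and 100% = 10 µM 1-NA-PP1 with full growth; RAM network block rescues cells from 5-FOA so hits raise OD615 growth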; settings: S. cerevisiae dse1pr::URA3 5-FOA growth, OD615, 2 d; at 10 µM; hits give high values; strain carries analog-sensitive mutant Cbk1 kinase
[7] = RAM signaling pathway blockade in yeast – S. cerevisiae, Pdr1DBD-CYC8 efflux-inhibited sensitized strain, primary screen (AID 1298;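 active = RAM network inhibition above 8.4% in each of two replicates, 3 SD over the compound average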;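 also: 0% = DMSO untreated cells without growth and 100% = 10 µM 1-NA-PP1 full growth; higher means more yeast growth rescued from 5-FOA killing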); settings: S. cerevisiae cbk1-as DSE1-URA3 strain, 5-FOA growth OD615, 2 d; at 50 µM; hits give high values

CC1CCCN(C(=O)CNC(=O)Cn2ccc3ccccc3c2=O)C1 (configuration not stated)
inactive: growth inhibition [1] -10.8% | growth inhibition [2] -1.01% | viability increase [3] -1.73% | viability [4] 99.5% | viability [5] 94.5% | inhibition [6] 2.08% | RAM network inhibition [7] 2.25%

COc1ccccc1N1CCN(c2cc(=O)n(-c3ccc(Cl)cc3)c(=O)[nH]2)CC1
inactive: growth inhibition [1] -5.8% | growth inhibition [2] -7.77% | viability increase [3] -2.22% | viability [4] 84.4% | viability [5] 77.7% | inhibition [6] 1.07% | RAM network inhibition [7] 7.55%

CCCCN1C(=O)C(O)(CC(=O)c2ccccc2OC)c2ccccc21 (configuration not stated)
inactive: growth inhibition [1] -13.7% | growth inhibition [2] -5.6% | viability increase [3] -3.31% | viability [4] 79.6% | viability [5] 89.5% | inhibition [6] 1.89% | RAM network inhibition [7] 2.02%

COc1ccc(NS(=O)(=O)c2ccc3c(c2)oc(=O)n3C)c(OC)c1
inactive: growth inhibition [1] -16.1% | growth inhibition [2] -28.2% | viability increase [3] 0.13% | viability [4] 104% | viability [5] 91.5% | inhibition [6] 1.07% | RAM network inhibition [7] 9.99%

O=C(O)c1ccc2c(c1)N(Cc1cccc(F)c1)C(=O)CS2
inactive: growth inhibition [1] 2.4% | growth inhibition [2] -0.16% | viability increase [3] 0.93% | viability [4] 102% | viability [5] 102% | inhibition [6] 0.2% | RAM network inhibition [7] 1.36%

CC(=O)N(CCCc1ccc(C(C)(C)C)cc1)CCCN(C)C
inactive: growth inhibition [1] -2.64% | growth inhibition [2] -12.6% | viability increase [3] -5.16% | viability [4] 70.6% | viability [5] 76.2% | inhibition [6] 0.59% | RAM network inhibition [7] 1.48%

COc1cccc(N2CCN(C(=O)c3ccc4nc(N5CCCCC5)sc4c3)CC2)c1
inactive: growth inhibition [1] -4.55% | growth inhibition [2] 3.63% | viability increase [3] 0.85% | viability [4] 89.1% | viability [5] 79.2% | inhibition [6] 0.805% | RAM network inhibition [7] 6.67%

O=C(NC1CCS(=O)(=O)C1)c1ccccc1C(=O)c1ccccc1 (configuration not stated)
inactive: growth inhibition [1] -15.2% | growth inhibition [2] -9.07% | viability increase [3] -0.35% | viability [4] 102% | viability [5] 99.1% | inhibition [6] 2.46% | RAM network inhibition [7] 9.61%

COCCn1c(=O)[nH]c2cc(C(=O)NCC3CCCO3)ccc2c1=O (configuration not stated)
inactive: growth inhibition [1] -6.33% | growth inhibition [2] -1.18% | viability increase [3] -0.04% | viability [4] 100% | viability [5] 95.2% | inhibition [6] 1.23% | RAM network inhibition [7] 1.45%

O=C(O)CCn1c(-c2ccccc2)cc2c1CCCC2=O
inactive: growth inhibition [1] 1.65% | growth inhibition [2] -0.555% | viability increase [3] -0.35% | viability [4] 95.7% | viability [5] 95% | inhibition [6] 4.84% | RAM network inhibition [7] 0.47%

N#CCCN1CCN(S(=O)(=O)c2ccc(S(=O)(=O)NCC3CCCO3)cc2)CC1 (configuration not stated)
inactive: growth inhibition [1] -1.2% | growth inhibition [2] 5.28% | viability increase [3] 0.55% | viability [4] 105% | viability [5] 104% | inhibition [6] 0.51% | RAM network inhibition [7] -2.15%

O=C(NCc1ccccn1)c1ccc2ccccc2n1
inactive: growth inhibition [1] 4.58% | growth inhibition [2] -7.25% | viability increase [3] -1.47% | viability [4] 111% | viability [5] 102% | inhibition [6] 1.32% | RAM network inhibition [7] 5.32%

O=C1C(C=NCc2ccco2)=C(O)c2ccccc21
inactive: growth inhibition [1] -0.635% | growth inhibition [2] -1.76% | viability increase [3] -3.09% | viability [4] 82.1% | viability [5] 89.9% | inhibition [6] 0.74% | RAM network inhibition [7] -0.41%

CC1(C)CC(=O)N(c2ccccc2)C1(C)O (configuration not stated)
inactive: growth inhibition [1] -8.08% | growth inhibition [2] -4.3% | viability increase [3] 0.17% | viability [4] 93.7% | viability [5] 104% | inhibition [6] 0.395% | RAM network inhibition [7] 1.53%

O=C(O)CCCC(=O)Nc1ccc(Cl)c(Cl)c1
inactive: growth inhibition [1] 4.12% | growth inhibition [2] -2% | viability increase [3] -0.13% | viability [4] 95.4% | viability [5] 98.1% | inhibition [6] 0.165% | RAM network inhibition [7] 1.64%

CC(=O)Nc1nc2c(F)cccc2s1
inactive: growth inhibition [1] -14.9% | growth inhibition [2] -3% | viability increase [3] -2.43% | viability [4] 96.5% | viability [5] 91.2% | inhibition [6] 1.6% | RAM network inhibition [7] 7.94%

CCOC(=O)Cn1c(=O)oc2cc(S(=O)(=O)Nc3ccc(F)cc3)ccc21
inactive: growth inhibition [1] -7.54% | growth inhibition [2] -3.97% | viability increase [3] 0.5% | viability [4] 96.7% | viability [5] 106% | inhibition [6] 1.07% | RAM network inhibition [7] 7.5%

COc1ccc(NC(=O)c2cc3ccccn3n2)cc1
inactive: growth inhibition [1] -2.21% | growth inhibition [2] 0.42% | viability increase [3] -0.18% | viability [4] 81% | viability [5] 73.1% | inhibition [6] -0.545% | RAM network inhibition [7] 0.83%

COCCOC(=O)c1c(C)oc2ccc(OCC=C(C)C)cc12
inactive: growth inhibition [1] -0.275% | growth inhibition [2] -6.21% | viability increase [3] 3.27% | viability [4] 97.8% | viability [5] 95% | inhibition [6] 0.175% | RAM network inhibition [7] 4.81%

CC1CN(S(=O)(=O)c2ccc(Cl)c(S(=O)(=O)N3CC(C)OC(C)C3)c2)CC(C)O1 (configuration not stated)
inactive: growth inhibition [1] -13.5% | growth inhibition [2] -17.1% | viability increase [3] -0.41% | viability [4] 89% | viability [5] 87.1% | inhibition [6] 4.11% | RAM network inhibition [7] 1.17%

COc1ccc(Cc2nc(-c3ccc(-n4cccc4)cc3)no2)cc1
inactive: growth inhibition [1] 0.23% | growth inhibition [2] -11.5% | viability increase [3] 3.66% | viability [4] 98.3% | viability [5] 88% | inhibition [6] 3.82% | RAM network inhibition [7] 3.16%

CC(=O)N1CCc2cc(C(=O)CN3CCN(c4ccccc4F)CC3)ccc21
inactive: growth inhibition [1] -7.16% | growth inhibition [2] -7.33% | viability increase [3] -3.19% | viability [4] 93.7% | viability [5] 88% | inhibition [6] 2.17% | RAM network inhibition [7] 2.34%

Cc1sc2ncnc(Sc3nnc4sc5ccccc5n34)c2c1C
inactive: growth inhibition [1] 6.21% | growth inhibition [2] -2.07% | viability increase [3] -3.97% | viability [4] 55.4% | viability [5] 65.2% | inhibition [6] 2.33% | RAM network inhibition [7] 5.95%

CC(=O)c1cccc(NC(=O)c2cc(C(C)C)on2)c1
inactive: growth inhibition [1] -14.6% | growth inhibition [2] 0.275% | viability increase [3] -1.46% | viability [4] 104% | viability [5] 97.7% | inhibition [6] 0.785% | RAM network inhibition [7] 0.94%

CC(=O)Nc1ccc(S(=O)(=O)NCCc2cc3c(C)ccc(C)c3[nH]c2=O)cc1
inactive: growth inhibition [1] -10.1% | growth inhibition [2] -6.53% | viability increase [3] -0.47% | viability [4] 98.2% | viability [5] 94.2% | inhibition [6] 1.82% | RAM network inhibition [7] 1.05%

O=C(CSc1nc2ccccc2[nH]1)Nc1ccc(F)cc1
inactive: growth inhibition [1] 3.95% | growth inhibition [2] 11.3% | viability increase [3] 0.83% | viability [4] 97.7% | viability [5] 90.2% | inhibition [6] 0.255% | RAM network inhibition [7] 5.07%

COC(=O)c1cnn2c(C)c(Cc3cccc(F)c3)c(C)nc12
inactive: growth inhibition [1] -5.12% | growth inhibition [2] -16% | viability increase [3] -5.7% | viability [4] 92.3% | viability [5] 80.9% | inhibition [6] 1.53% | RAM network inhibition [7] 2.9%

CCCCNC(=O)C1c2cc(OC)c(OC)cc2C(=O)N(C)C1c1ccc(OC)cc1 (configuration not stated)
inactive: growth inhibition [1] -7.31% | growth inhibition [2] -7.21% | viability increase [3] -2.49% | viability [4] 92.5% | viability [5] 98.4% | inhibition [6] 1.63% | RAM network inhibition [7] 1.97%

c1cncc(-c2noc(-c3ccco3)n2)c1
inactive: growth inhibition [1] -5.2% | growth inhibition [2] 7% | viability increase [3] 1.76% | viability [4] 96.7% | viability [5] 94.2% | inhibition [6] 1.41% | RAM network inhibition [7] 4.61%

CCCCCCn1c(CN2CCN(CCO)CC2)nc2c1c(=O)n(C)c(=O)n2C
inactive: growth inhibition [1] -6.85% | growth inhibition [2] -11.2% | viability increase [3] -4.86% | viability [4] 86.2% | viability [5] 89.4% | inhibition [6] 2.5% | RAM network inhibition [7] 2.43%

N#Cc1nc(-c2ccccc2Cl)oc1NCC1CCCO1 (configuration not stated)
inactive: growth inhibition [1] -2.88% | growth inhibition [2] 8.84% | viability increase [3] 0.31% | viability [4] 91.1% | viability [5] 86.8% | inhibition [6] 1.48% | RAM network inhibition [7] 1.33%

CCn1c(CCCNC(=O)c2cccs2)nc2ccccc21
inactive: growth inhibition [1] -6.02% | growth inhibition [2] -11.4% | viability increase [3] -2.77% | viability [4] 104% | viability [5] 96.1% | inhibition [6] 2.48% | RAM network inhibition [7] 1.95%

CCOC(=O)COc1cccc2c(=O)n(CC(=O)N3CCN(C(=O)OCC)CC3)ccc12
inactive: growth inhibition [1] -4.37% | growth inhibition [2] -7.13% | viability increase [3] -2.1% | viability [4] 104% | viability [5] 96.1% | inhibition [6] 1.04% | RAM network inhibition [7] 4.18%

O=C1CCCc2sc3c(c2N1)CCCCC3
inactive: growth inhibition [1] -3.24% | growth inhibition [2] 2.17% | viability increase [3] -0.35% | viability [4] 98.3% | viability [5] 91.6% | inhibition [6] 1.12% | RAM network inhibition [7] 3.61%

Cc1cccnc1NC(=O)c1c(O)c2ccccc2n(C)c1=O
inactive: growth inhibition [1] 3.49% | growth inhibition [2] 11.4% | viability increase [3] -3.77% | viability [4] 92% | viability [5] 98% | inhibition [6] -0.005% | RAM network inhibition [7] -1.38%

CS(=O)(=O)N(Cc1ccc(C(=O)NCc2ccco2)cc1)c1ccccc1
inactive: growth inhibition [1] -6.5% | growth inhibition [2] -0.32% | viability increase [3] -3.9% | viability [4] 94% | viability [5] 100% | inhibition [6] -0.1% | RAM network inhibition [7] 4.76%
